# Arrestin-AP2 inh: inhibitors of beta-arrestin/AP2 binding, primary screen, biochemical, GPCR trafficking, flow cytometry. beta-arrestin 1 C-terminal peptide binding to AP2 beta2-adaptin appendage (human). FITC-arrestin peptide / GST-AP2 beads; AP2 beta2 appendage carries R879A mutation. inhibition, % at 10 µM. 340,000 compounds, 0.31% hits;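 active = inhibition above a set limit, near 3 SD of compounds lacking own fluorescence, cut at about 54% in these data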;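 note: plate controls were DMSO wells for no effect and 5 µM unlabelled arrestin peptide for full effect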
#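 Assay system: GST-AP2 R879A bound to glutathione beads, E. coli-expressed; Medium: PBS with 0.05% Tween 20 and 0.1% BSA; Also added: fluorescein-tagged arrestin peptide at 50 nM final; Timing: 12 min plus 1 h, RT; Measured by: flow cytometry, FL1 (488/535 nm); Evaluation: percent drop in bead-associated FITC signal.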
# GSK3beta inhib: human GSK3beta kinase inhibitors, primary screen, biochemical, cell-free homogeneous, HTS; Glycogen synthase kinase-3 beta (Homo sapiens), P49841; GST-GSK3beta kinase, ADP-Glo luminescence, 60 min; stronger effect = lower value; activity score (negative = inhibition), % at 10 µM; 300,000 compounds, 0.038% hits;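 active = more than half of replicate wells score below -50%, meaning over 50% inhibition versus plate controls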;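 note: 0% = median DMSO wells and -100% = median GW8510 positive control wells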
#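 Test system: GST-fused GSK3beta enzyme, cell-free | Quantity: 1.6 ng GST-GSK3beta enzyme per well | Reagent: 25 µM ATP with peptide substrate | Schedule: 60 min enzyme reaction, room temperature | Signal: Luminescent ADP-Glo measurement of ADP formed | Read-out basis: Score relative to plate controls | Control set: DMSO and 20 µM GW8510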
# Dyrk1A ADPGlo: rat Dyrk1A kinase inhibitors, primary screen, biochemical, single point, plate reader; ADP-Glo luminescence, NFATc1 peptide; inhibition, % at 12.5 µM; 310,000 compounds, 0.43% hits; in the data active = inhibition above about 50%;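 note: plate controls were vehicle with enzyme for no effect and no enzyme for full effect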
# STK33 inh: inhibitors of purified STK33 kinase, primary screen, biochemical, ADP-Glo luminescence, homogeneous, cell-free; inhibition, % at 10 µM; Serine/threonine-protein kinase 33 (Homo sapiens), Q9BYT3; 320,000 compounds, 0.073% hits; MBP phosphorylation;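 active = inhibition at or above 25%, using the most active replicate where run in duplicate; inactive = inhibition below 25%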
# GSK3 alpha inh: blockers of GSK3A enzyme activity – biochemical, luminescence, cell-free homogeneous, HTS, primary screen | Glycogen synthase kinase-3 alpha (Homo sapiens), P49840 | GSK-3 alpha kinase, ADP-Glo luminescence, 60 min | inhibition, % at 10 µM | 320,000 compounds, 0.1% hits | AID 2650, 2010;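 active = more than half of replicates show inhibition above 20%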;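 note: GST-tagged GSK-3 alpha with peptide substrate and 25 µM ATP; 0% = DMSO neutral wells and 100% = GW8510 positive control wells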
# Rin1 Abl inh: inhibitors of Rin1-Abl protein binding, primary screen, biochemical, TR-FRET; Tyrosine-protein kinase ABL1 (Homo sapiens) + Ras and Rab interactor 1 (Homo sapiens), …; AID 588664, 2011; 360,000 compounds, 0.4% hits; inhibition, % at 7.35 µM; in the data active = inhibition above about 5%, passing the limit was not always enough
# Rin1 Abl conf: Rin1-Abl binding inhibitor retest, confirmation, biochemical, TR-FRET. purified proteins. shares compounds with Rin1 Abl inh. 1,300 compounds, 49% hits. inhibition, % at 7.35 µM
# GFP quencher: GFP fluorescence inhibitors and quenchers, artefact control for Rin1-Abl interaction inhibitor project, biochemical; AID 602125, 2011; shares compounds with Rin1 Abl inh; inhibitors/quenchers counterscreen; 1,300 compounds, 8.5% hits; inhibition, % at 6.75 µM;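 note: ABL1-eGFP fusion protein alone without its partner RIN1-SBP; 0% = protein with vehicle and 100% = wells lacking protein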
# GFP quench dose: GFP fluorescence inhibitors and quenchers, dose response, artefact control for Rin1-Abl interaction inhibitor project, biochemical | shares compounds with Rin1 Abl inh | GFP fluorescence interference/quenching counterscreen | IC50, µM | 230 tested, under 10 active | AID 602182, 2012; call rule not given here;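 note: ABL1-eGFP fusion protein alone without its RIN1 binding partner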
# Numbers without * were called inactive; . = no result given. Only some compounds are listed: those with a hit (about 0.99% of all), similar ones and a draw of the others. Cut-off read from the data, not from the text of the source, unless noted: active = inhibition above about 6.5%; inactive = the rest.
SMILES,Arrestin-AP2 inh,GSK3beta inhib,Dyrk1A ADPGlo,STK33 inh,GSK3 alpha inh,Rin1 Abl inh,Rin1 Abl conf,GFP quencher,others
C#CCOCCOCCOCCNc1nc(N2CCN(C(=O)CCCCCCCCCCNC(=O)[C@@H](CCSC)n3cc(CCO)nn3)CC2)nc(N2CCN(C(=O)CCCCCCCCCCNC(=O)[C@H]([C@@H](C)CC)n3cc(CCCCCN)nn3)CC2)n1,.,.,.,14.9,2.1,.,.,.,
CCn1c(=O)n(CC)c2cc(N3CCCC3)c(NC(=O)c3ccccc3OC)cc21,2.8,6.3,.,-0.7,-8.1,-2.3,.,.,
COC(=O)c1ccc2nc(-c3ccc(OC)c(OC)c3)c(Cc3ccc(OC)cc3C)n2c1,.,.,.,.,.,-1.9,.,.,
COc1ccc(/C=N/n2c(-c3n[nH]c4c3CCC4)n[nH]c2=S)cc1OC,-10.6,2.1,-0.8,-0.1,8.6,-0.5,.,.,
COc1ccccc1/C=C1\SC(=S)N(CC(=O)NC2CCS(=O)(=O)C2)C1=O (configuration not stated),18.0,0.0,.,-1.7,-1.1,-6.5,.,.,
Cc1c2cc(O)c(=O)cc-2oc2cc(O)c(O)cc12,-252.5,-7.0,13.0,13.6,1.8,65.0*,88.0*,-16.3,
Cc1ccc(CCNC(=O)c2ccc(NC3=NC4CS(=O)(=O)CC4S3)cc2)cc1 (configuration not stated),33.7,1.3,-3.9,-1.9,0.8,8.5*,9.3*,0.5,
CCNC(=O)C1CCCN(C(=O)c2ccc(C(F)(F)F)cc2)CC1 (configuration not stated),.,.,.,.,.,3.8,.,.,
Oc1c(CN2CCCCC2)ccc2cccnc12,41.5,.,-2.9,.,.,34.2*,4.8,3.5,
CC(=O)Nc1ccc(-c2ccnc3c2CC(C(=O)NCc2ccc(N4CCN(C)CC4)cc2)O3)cc1 (configuration not stated),.,.,.,.,.,14.1*,13.5*,-0.6,
COC(=O)CCCCC1SCC2NC(=O)NC21 (configuration not stated),38.7,-7.9,-3.6,-0.3,2.1,11.9*,16.1*,0.5,
COc1ccc(CC(=O)OCC(=O)NC2CCCC(C)C2C)cc1 (configuration not stated),5.7,.,-3.6,-0.3,-3.0,-0.8,.,.,
COc1cccc(NC(=O)Cn2c(=O)n(-c3cc(OC)c(OC)c(OC)c3)c(=O)c3ccccc32)c1,17.6,-1.3,5.0,1.2,4.2,-2.5,.,.,
Cc1ccccc1N1CC(C(=O)Nc2ccc(S(=O)(=O)N3CCCCC3)cc2)CC1=O (configuration not stated),-14.7,0.6,-1.3,2.1,0.1,7.7*,7.5*,-1.7,
C=CCn1c(C)cc(C(=O)CSc2nnc3n(CCC)c(=O)c4ccccc4n23)c1C,1.2,.,-3.7,.,.,0.7,.,.,
O=C(O)CC(C(=O)O)N1C(=O)/C(=C/C=C/c2ccco2)SC1=S (configuration not stated),13.2,-4.4,-7.2,3.2,1.0,17.9*,11.4*,13.1*,
CC(=O)C(Cc1ccccc1)NC(=O)COC(=O)c1ccc(-n2cnnn2)cc1 (configuration not stated),8.6,.,.,-0.3,-3.7,1.2,.,.,
O=C(CC1SCCNC1=O)Nc1ccc(F)c(Cl)c1 (configuration not stated),-5.7,-0.6,-1.7,-0.6,0.3,20.7*,20.8*,0.9,GFP quench dose=>67.6
Cc1ccc(S(=O)(=O)c2nnn3c2nc(N2CCOCC2)c2ccccc23)c(C)c1,30.9,-1.9,-3.5,-0.6,0.2,45.5*,29.7*,-0.4,
Cc1nc2ccccc2n1CC(=O)c1ccccc1,4.1,1.5,11.3,0.4,-0.1,0.0,.,.,
[O-][N+](=Cc1c(Cl)cccc1Cl)CC1(O)CCCCC1,.,.,.,.,.,1.4,.,.,
O=c1nccc(N/N=C/c2ccccc2)[nH]1,7.0,1.2,-1.4,2.8,0.7,8.8*,19.9*,-1.6,GFP quench dose=>67.5
CC1=Nc2ccccc2NC(=O)C1Sc1nnc(C)s1 (configuration not stated),-1.9,1.7,7.6,-1.1,-2.4,6.4*,2.6,0.7,
CN1CCN(c2ccc(CNC(=O)C3Cc4c(-c5ccc6c(c5)OCO6)ccnc4O3)cc2)CC1 (configuration not stated),.,.,.,.,.,15.1*,14.1*,-2.3,
O=c1cc(-c2ccc(O)c(O)c2)oc2cc(O)c(C3OC(CO)C(O)C(O)C3O)c(O)c12 (configuration not stated),6.8,0.7,18.5,2.3,-1.9,27.2*,33.4*,8.9*,
N#C/C(=C\c1cc(O)c(O)c(O)c1)C(N)=O,37.0,-4.1,24.7,8.5,9.9,48.9*,48.9*,20.5*,
CC(=O)NC(c1cccs1)c1cc(F)c2cccnc2c1O (configuration not stated),-6.8,.,-2.5,-2.1,-0.6,17.4*,13.2*,4.0,
COc1ccc(C2c3[nH]c4ccccc4c3C[C@H]3C(=O)N(C4CCN(Cc5ccccc5)CC4)CC(=O)N23)cc1OC (some centres not stated),7.3,0.9,-2.8,-0.3,-0.9,10.3*,8.2*,-0.5,
Clc1ccccc1C=NNc1ccccn1,-4.1,.,3.4,.,.,1.8,.,.,

# High-throughput results from PubChem BioAssay.
